Bioassay records (PubChem)
The list is not random: actives were taken first. Their share in the collection is about 6.6%.
BAP1 inh – human BAP1 deubiquitinase inhibition | Q92560 | recombinant BAP1, Ub-AMC hydrolysis fluorescence kinetic; hits give low values | calls only at 20 µM | actives 0.48% (n = 72,000) | AID 436;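 active = activity remaining at or below 50% of control, provided the compound also passes the data quality filters; inactive = the rest, including low values that fail the filters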
M1 antagonist – blocks the rat M1 muscarinic receptor response to acetylcholine; P08482; CHO-M1 cells, Fluo-4 calcium, ACh EC80 antagonist mode; hits give low values; B-score at 10 µM; actives 3.4% (n = 64,000);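 active = calcium fluorescence response, raw or row-and-column corrected B-score, differing from the plate sample mean either way at a set confidence level, mostly lower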
HER2 expr 66K – inhibitors of human Her2 kinase expression | P04626 | SKBR-3 HER2 protein level, AlphaScreen, 18-24 h; hits give low values | HER2 level % of control, % at 10 µM | actives 0.69% (n = 65,000) | AID 645;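 active = HER2 level under 5% of the carrier-only control; inconclusive = no clear call, values can overlap the other calls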;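 note: lower value means stronger loss of Her2 protein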
JNK3 blocker – blocks human JNK3 kinase activity | P53779 | purified JNK3 kinase activity, HTS | inhibition, % at 8 µM | actives 0.61% (n = 60,000) | AID 746; in the data active = inhibition above about 17%
M1 ag – M1 muscarinic receptor agonism; CHO-M1 cells, Fluo-4 calcium fluorescence, agonist mode; hits give high values; B-score at 10 µM; actives 3% (n = 64,000); AID 626;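 active = fluorescence rise, raw or as B-score row- and column-corrected plate score, outside the 99.7% band of its plate's samples, either direction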
HEK293 NFkB inh – lowers PMA/ionomycin-induced NF-kB signal in HEK293 cells. AID 465. HEK-293 NF-kB luciferase reporter, luminescence. actives 0.21% (n = 62,000). inhibition, % at 3 µM;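 active = inhibition above the mean of all tested compounds plus 3 SD, cut at about 40% in these data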
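System: NF-kB luciferase reporter HEK-293 cells | Replication: Single test | Control set: DMSO vs reference inhibitor | Evaluation: % inhibition | Schedule: 1 h pretreatment, 16 h stimulation, 37 °C | Probe or stimulus: PMA with ionomycin | Compound dosing: One dose, 3 µM | Detection: Luciferase luminescence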
BAP1 inh confirm – BAP1 (human) enzyme inhibition, confirmed. % of control activity, % at 20 µM. actives 8% (n = 310). shares compounds with BAP1 inh. purified BAP1, Ub-ethyl ester hydrolysis, HPLC; hits give low values;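 active = percent of control activity at or below 60%; inconclusive = HPLC trace unusable from injection failure or solvent front hiding peaks; inactive = the rest, plus ubiquitin peak ratio over a set limit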
Large screens that a line does not name were inactive (follow-up assays come after a bar, where shown).

O=C(NCc1ccccn1)Nc1ccc2c(c1)OCO2	BAP1 inh active | BAP1 inh confirm inactive
Cc1cc2n(n1)C(c1ccco1)Nc1ccccc1-2 (configuration not stated)	BAP1 inh active | BAP1 inh confirm inactive
COc1ccc(Cn2nnnc2C(c2ccccn2)N2CCN(c3cc(Cl)ccc3C)CC2)cc1 (configuration not stated)	BAP1 inh active | BAP1 inh confirm inactive
COc1cccc(OC)c1NC(=O)Cc1nn(C)c(=O)c2ccccc12	none
O=C(Nc1ccc2c(c1)OCO2)C12CC3CC(CC(C3)C1)C2	none (no result: M1 antagonist, HER2 expr 66K, JNK3 blocker, M1 ag, HEK293 NFkB inh)
CC(C)c1nc(SCC(=O)Nc2cccc(C(F)(F)F)c2)c2c(=O)n(C)c(=O)n(C)c2n1	BAP1 inh active | BAP1 inh confirm inactive
CCC(C)C(=O)Nc1nnc(-c2cccs2)s1 (configuration not stated)	BAP1 inh active | BAP1 inh confirm inactive
CCCCC(c1nnnn1Cc1ccco1)N1CCN(C(=O)c2ccco2)CC1 (configuration not stated)	none
Cc1ccccc1N1CCN(c2ncnc3c2cnn3Cc2ccc(Cl)cc2)CC1	BAP1 inh active | BAP1 inh confirm inactive
O=C(O)c1cccc(N2C(=O)c3ccc(C(=O)O)cc3C2=O)c1	none (no result: M1 antagonist, HER2 expr 66K, JNK3 blocker, M1 ag, HEK293 NFkB inh)
COc1cccc2sc(NC(=O)c3ccc(S(=O)(=O)N4CC(C)CC(C)C4)cc3)nc12 (configuration not stated)	none (no result: M1 antagonist, HER2 expr 66K, JNK3 blocker, M1 ag, HEK293 NFkB inh)
CCC(C)c1ccc2oc(-c3ccc(NC(=O)c4ncn[nH]4)cc3)nc2c1 (configuration not stated)	none
CC1(C)Cc2c(C#N)c(NCc3ccco3)nc(-c3ccco3)c2CO1	none (not shown: BAP1 inh, HEK293 NFkB inh)
CC(=O)N1CCc2cc(Br)cc(S(=O)(=O)NCCCN3CCCC(C)C3)c21 (configuration not stated)	none
O=C(Nc1ccc(Cl)c([N+](=O)[O-])c1)C1CC(=O)N(c2ccc(F)cc2)C1 (configuration not stated)	none (no result: M1 antagonist, HER2 expr 66K, JNK3 blocker, M1 ag, HEK293 NFkB inh)
CCCCNC(=O)c1cc2c(-c3ccc(Cl)cc3)nn(C)c2s1	BAP1 inh active | BAP1 inh confirm inactive
CCCc1cc(C(=O)Cc2ccc(F)cc2)c(O)cc1O	HER2 expr 66K -12 (no result: HEK293 NFkB inh)
Cc1ccc2nc(NC3=NCN(Cc4ccccc4)CN3)nc(C)c2c1	none
CCNC(=O)c1nc[nH]c1C(=O)NCC	HER2 expr 66K -22
CCOC(=O)Cc1csc(NC(=O)COc2ccccc2OC)n1	none (no result: BAP1 inh, JNK3 blocker, HEK293 NFkB inh)
COc1cccc(-c2nnc3n2N=C(c2cc(OC)ccc2OC)CS3)c1	none (no result: BAP1 inh, HER2 expr 66K, JNK3 blocker)
CC1CCc2nc(NC(=O)c3cc(C(C)(C)C)nn3C)sc2C1 (configuration not stated)	BAP1 inh active | BAP1 inh confirm inactive
Cn1c(=O)c(C(=O)Nc2ccccc2F)c(O)c2ccccc21	none (no result: M1 antagonist, HER2 expr 66K, JNK3 blocker, M1 ag, HEK293 NFkB inh)
Nc1c(C(=O)c2ccccc2)sc2nc(C3CC3)cc(-c3ccccc3)c12	none (no result: M1 antagonist, HER2 expr 66K, JNK3 blocker, M1 ag, HEK293 NFkB inh)
COc1cccc(-c2csc(N3CCN(S(=O)(=O)c4ccc(F)cc4)CC3)n2)c1	BAP1 inh active | BAP1 inh confirm inactive
CC(C)Cn1cc(C(=O)N2CCN(c3ccccn3)CC2)c2c3ccccc3n(C)c2c1=O	BAP1 inh active | BAP1 inh confirm inactive
COC(=O)CSc1nc2ccc(NC(=O)CSc3nnnn3Cc3ccccc3)cc2s1	BAP1 inh active | BAP1 inh confirm inactive
COc1cccc(C2C(C#N)=C(N)OC3=C2C(=O)CC(c2ccco2)C3)c1OCc1ccc(F)cc1 (configuration not stated)	BAP1 inh active | BAP1 inh confirm inactive
COc1cccc(-c2csc(N3CCN(Cc4ccccc4)CC3)n2)c1	none
COc1ccc2c(c1)c1nc(SCC(C)C)n(CCO)c(=O)c1n2C	BAP1 inh active | BAP1 inh confirm inactive
COc1ccccc1NC(=O)CC(C)Cc1cc(C)cc(C)c1 (configuration not stated)	none (no result: M1 antagonist, HER2 expr 66K, JNK3 blocker, M1 ag, HEK293 NFkB inh)
CCCc1cc(=O)oc2cc(C)c(CN3CCCC3)c(O)c12	BAP1 inh active | BAP1 inh confirm inactive
COC(=O)[C@H](C)NC(=O)Nc1ccc(S(N)(=O)=O)cc1	M1 antagonist 1.6
Cc1ccc(-c2nc3cccnc3o2)cc1NC(=O)COc1ccc(Cl)cc1C	BAP1 inh active | BAP1 inh confirm inactive
CC(=O)Oc1cc2sc3ccccc3[nH]c2c2c(=O)c3ccccc3c(=O)c12	none (no result: M1 antagonist, HER2 expr 66K, JNK3 blocker, M1 ag, HEK293 NFkB inh)
CCOC(=O)N1CCC(NC(=O)CCC(=O)N2CCOc3ccc(C)cc32)CC1	M1 antagonist 3.3
CCCCc1ccc(C2C(C#N)=C(N)SC(N)=C2C#N)s1	none
O=C(c1ccco1)[C@@H]1[C@@H]2C(=O)N(c3ccc(Br)cc3)C(=O)[C@@H]2C2c3ccccc3C=CN21 (some centres not stated)	BAP1 inh active | BAP1 inh confirm inactive
CCOC(=O)COc1nc(C)c(Br)c(OC)n1	BAP1 inh active | BAP1 inh confirm inactive
O=C(c1cccs1)c1ccc(-c2cccs2)s1	BAP1 inh active, HER2 expr 66K -2.5 | BAP1 inh confirm inactive
COc1ccccc1N1CCN(c2nc3ccccc3nc2C(C#N)C(=O)OC(C)C)CC1 (configuration not stated)	BAP1 inh active | BAP1 inh confirm inactive
Cc1ccc(C(=O)Oc2cccc(C(=S)N3CCOCC3)c2)cc1	none (no result: M1 antagonist, HER2 expr 66K, JNK3 blocker, M1 ag, HEK293 NFkB inh)
COc1ccc(CCn2c(=S)[nH]c3cc(C(=O)NCc4ccco4)ccc3c2=O)cc1OC	M1 ag 3
CC(=O)Nc1cccc(NC(=O)c2cc3ccccc3o2)c1	none
Cc1cc(C)cc(OCc2nnc(SCC(=O)N3CCN(c4ccccc4)CC3)o2)c1	BAP1 inh active | BAP1 inh confirm inactive
CCn1cnc2cc(NCc3ccc(C)cc3)ccc21	none
Cc1cc(C(=O)Nc2c(C)nn(Cc3c(Cl)cccc3Cl)c2C)no1	none
Cc1cc(NC(=O)c2cn(C3CCCCC3)c(=O)c3c2c2ccccc2n3C)no1	BAP1 inh active | BAP1 inh confirm inactive
Cc1ccccc1OCCCCCn1ccnc1	none
Cc1cc(OCc2ccc(F)cc2)nc(-c2ccccc2O)n1	BAP1 inh active | BAP1 inh confirm inactive
CCC(=O)N1CCc2cc(S(=O)(=O)NC(C(=O)NCc3ccc(C)cc3)C(C)C)ccc21 (configuration not stated)	BAP1 inh active | BAP1 inh confirm inactive
Cc1nc(NCc2ccco2)c(C#N)c2c1COC(C)(C)C2	JNK3 blocker 31
COc1ccc(NC(=O)c2c(NC(=O)CNCc3ccco3)sc3c2CCC3)c(OC)c1	BAP1 inh active | BAP1 inh confirm inconclusive
Cc1ccc(-c2csc(NC(=O)c3ccccc3F)n2)cc1C	none (no result: M1 antagonist, HER2 expr 66K, JNK3 blocker, M1 ag, HEK293 NFkB inh)
CCOC(=O)N1CCN(C(=O)c2cccn3c(=O)c4sccc4nc23)CC1	BAP1 inh active (no result: JNK3 blocker) | BAP1 inh confirm inactive
CCOc1ccc(N2Cc3ccccc3C2)cc1	BAP1 inh active | BAP1 inh confirm inactive
O=C(c1ccco1)[C@@H]1[C@@H]2C(=O)N(c3ccc(F)cc3)C(=O)[C@@H]2C2c3ccccc3C=CN21 (some centres not stated)	none
Cc1ccc(Cn2ncc3c(N4CCN(Cc5ccc(Cl)cc5)CC4)ncnc32)cc1	none (not shown: BAP1 inh, HEK293 NFkB inh)
Cc1ccc(NS(=O)(=O)c2cc(C(=O)Nc3ccc([N+](=O)[O-])cc3)ccc2C)cc1	none (no result: M1 antagonist, HER2 expr 66K, JNK3 blocker, M1 ag, HEK293 NFkB inh)
